Reference: the array DNA melting data of Ke et al. (doi:10.1101/2024.01.08.574731)

Legend:
[1] = folding enthalpy; higher = less favourable; fluorescence melt of hairpins on a sequencing array, two-state fit; settings: sodium 0.088 M
Summary of the method: (§1)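 Melting temperature and folding enthalpy were obtained by bootstrapped two-state fitting. Fits used Cy3 fluorescence of library hairpins with annealed Cy3 and quencher oligos on a sequenced MiSeq flow cell, imaged in 50 mM Na-HEPES pH 8.0, 25 mM NaCl in 2.5 °C steps up to 60 °C and normalised to pre-quench Cy3 and control constructs. Four replicates were combined by inverse-variance weighting, and fitted temperatures were raised by 9.35 °C to match UV melts.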

[2] = melting temperature; fluorescence melt of hairpins on a sequencing array, two-state fit, raised by 9.35 °C to match UV melts; settings: sodium 0.088 M
Summary of the method: as §1

Sequence | folding enthalpy [1] | Tm [2]
GTATCAGGAAACTGATAC (((((((....))))))) | -164 kJ/mol | 54.6 °C
GTATCCCGAAAGGGTAC (((.(((....)))))) | -74.9 kJ/mol | 49 °C
GTATCCGAAAGGAATAC ((((((....))).))) | -97.1 kJ/mol | 40.4 °C
GTATCCGAAAGGAGATAC ((((((....)))..))) | -63.7 kJ/mol | 34.3 °C
GTATCGCGAAAGCGCTAC (((.(((....))).))) | -77 kJ/mol | 47.9 °C
GTATCGGGAAACCGACAC ((.((((....)))).)) | -81.5 kJ/mol | 39.3 °C
GTATCGGGAAACCGATGC (.(((((....))))).) | -93 kJ/mol | 53.3 °C
GTATCGGGAAACTGGTAC (((.(.(....).).))) | -74.3 kJ/mol | 32.3 °C
GTATCTCGAAAGAGTAC (((.(((....)))))) | -98.2 kJ/mol | 39.7 °C
GTATCTGGAAACAGGTAC (((.(((....))).))) | -151 kJ/mol | 42.7 °C
GTATGAGAAATCATAC ((((((....)))))) | -132 kJ/mol | 44.4 °C
GTATGAGGAAACTCACAC ((.((((....)))).)) | -60.5 kJ/mol | 29.4 °C
GTATGAGGAAACTTATAC ((((.((....)).)))) | -108 kJ/mol | 31.2 °C
GTATGCACGAAAGTGTAC (((..(((....)))))) | -39.2 kJ/mol | 31.1 °C
GTATGCGAAAGCACCTAC ((((((....)))..))) | -24.9 kJ/mol | 22.1 °C
GTATGCGAAAGCACTTAC ((((((....)))..))) | -54.7 kJ/mol | 35.1 °C
GTATGCGAAAGCATAC ((((((....)))))) | -118 kJ/mol | 69.2 °C
GTATGCGAAAGCATATAC ((((((....)))..))) | -45.9 kJ/mol | 42.2 °C
GTATGCTCGAAAGAGTAC (((..(((....)))))) | -44 kJ/mol | 26.7 °C
GTATGGGGAAACCTATAC ((((.((....)).)))) | -127 kJ/mol | 38.4 °C
GTATGTGGAAACATATAC ((((.((....)).)))) | -96.5 kJ/mol | 37.2 °C
GTATTACGAAAGTATTAC (((.(((....))).))) | -119 kJ/mol | 34.8 °C
GTATTAGGAAACTAATAC (((((((....))))))) | -159 kJ/mol | 46.3 °C

Sequence | folding enthalpy [1] | Tm [2]
GTATTCCGAAAGGATAC (((.(((....)))))) | -82.5 kJ/mol | 38.9 °C
GTATTCGAAAGAATAC ((((((....)))))) | -149 kJ/mol | 54.6 °C
GTATTCGAAAGAATATAC ((((((....)))..))) | -57.7 kJ/mol | 33.5 °C
GTATTCGGAAACGAGTAC (((.(((....))).))) | -119 kJ/mol | 43.6 °C
GTATTGAAAAATAC (((((....))))) | -64 kJ/mol | 33.1 °C
GTATTGGGAAACCGATAC ((((.((....)).)))) | -149 kJ/mol | 43.6 °C
GTATTTCGAAAGAATAC (((.(((....)))))) | -59.1 kJ/mol | 31.1 °C
GTATTTGGAAACAAGTAC (((.(((....))).))) | -86.4 kJ/mol | 35.7 °C
GTATTTGGAAACGAATAC (((((.(....).))))) | -127 kJ/mol | 35.8 °C
GTCAAAACGAAAGTTGAC (((..(((....)))))) | -102 kJ/mol | 40.5 °C
GTCAAACGAAAGTTAGAC (((.(((....))).))) | -123 kJ/mol | 44.9 °C
GTCAAAGAAATTTGAC ((((((....)))))) | -122 kJ/mol | 45 °C
GTCAAAGGAAACTTCGAC (((.(((....))).))) | -81.3 kJ/mol | 31.1 °C
GTCAAATCGAAAGATGAC (((..(((....)))))) | -67.3 kJ/mol | 35.6 °C
GTCAACCGAAAGGTGGAC (((.(((....))).))) | -127 kJ/mol | 56.2 °C
GTCAACGAAAGTTAGGAC ((((((....)))..))) | -71.6 kJ/mol | 31.8 °C
GTCAACGAAAGTTCTGAC ((((((....)))..))) | -55.5 kJ/mol | 25.9 °C
GTCAACGAAAGTTGCGAC ((((((....)))..))) | -73.9 kJ/mol | 46.6 °C
GTCAACGAAAGTTGGGAC ((((((....)))..))) | -48.1 kJ/mol | 32.7 °C
GTCAACGAAAGTTTAGAC ((((((....)))..))) | -67.4 kJ/mol | 31.3 °C
GTCAACGGAAACATTGAC (((((.(....).))))) | -110 kJ/mol | 35.6 °C
GTCAACTCGAAAGAGGAC (((..(((....)))))) | -85 kJ/mol | 33.2 °C
GTCAAGGGAAACCCTGAC ((((.((....)).)))) | -141 kJ/mol | 43.7 °C

Sequence | folding enthalpy [1] | Tm [2]
GTCAAGTCGAAAGACGAC (((..(((....)))))) | -64.4 kJ/mol | 41.9 °C
GTCAATCCGAAAGGAGAC (((..(((....)))))) | -84.9 kJ/mol | 32.5 °C
GTCAATCGAAAGATAGAC (((.(((....))).))) | -118 kJ/mol | 43.5 °C
GTCAATGGAAACATTGGC (.(((((....))))).) | -116 kJ/mol | 48.4 °C
GTCACATCGAAAGATGAC (((..(((....)))))) | -53.5 kJ/mol | 30.2 °C
GTCACCGAAAGGTCAGAC ((((((....)))..))) | -60.7 kJ/mol | 32.2 °C
GTCACCGAAAGGTTAGAC ((((((....)))..))) | -71.3 kJ/mol | 39.4 °C
GTCACGGGAAACCGTAAC ((.((((....)))).)) | -68.9 kJ/mol | 36.1 °C
GTCACTCGAAAGAGGAC (((.(((....)))))) | -100 kJ/mol | 45.8 °C
GTCACTGAAAAGTGAC ((((((....)))))) | -139 kJ/mol | 63.3 °C
GTCACTGGAAACAATGAC ((((.((....)).)))) | -90.2 kJ/mol | 35 °C
GTCACTGGAAACAGCGAC (((.(((....))).))) | -147 kJ/mol | 47.2 °C
GTCAGACGAAAGTCCGAC (((.(((....))).))) | -111 kJ/mol | 48.6 °C
GTCAGAGGAAACTCCGAC (((.(((....))).))) | -106 kJ/mol | 34.7 °C
GTCAGAGGAAACTCTGAC (((((((....))))))) | -158 kJ/mol | 61.7 °C
GTCAGCCCGAAAGGGGAC (((..(((....)))))) | -57.1 kJ/mol | 42.4 °C
GTCAGCGAAAGCTACGAC ((((((....)))..))) | -70.3 kJ/mol | 41 °C
GTCAGCGAAAGCTGGAC ((((((....))).))) | -60.4 kJ/mol | 53.1 °C
GTCAGCGAAAGCTGTGAC ((((((....)))..))) | -43.1 kJ/mol | 39.5 °C
GTCAGCGAAAGCTTTGAC ((((((....)))..))) | -64.1 kJ/mol | 35 °C
GTCAGCGGAAACGCCAAC ((..(((....)))..)) | -30.8 kJ/mol | 21.8 °C
GTCAGGCGAAAGCCGGAC (((.(((....))).))) | -103 kJ/mol | 69.1 °C
